Source: ChEMBL document CHEMBL1132465, “Design and synthesis of thrombin inhibitors: analogues of MD-805 with reduced stereogenicity and improved potency” (J Med Chem, 1999)

Experiments:
[1] = target: Prothrombin (Bos taurus, UniProt P00735); test: Inhibitory activity against bovine thrombin
[2] = The compound was evaluated for the dose to double the control plasma APTT value in the human plasma; type: functional
Method in brief: (§1)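 Human blood was anticoagulated with one-tenth volume 3.8% trisodium citrate and centrifuged at 1300g for 20 min to give platelet-poor plasma. Plasma was spiked with compound at 0 to about 150 μM. It was activated 5 min at 37 °C with bovine cephalin (ellagic acid) reagent, and clotting was started with 20 mM CaCl2. Clot time was read on a coagulometer. Concentration doubling APTT was read from a concentration–APTT plot.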

[3] = The compound was evaluated for the dose to double the control plasma APTT value in the human plasma.; type: functional; method in brief: as §1
[4] = target: Prothrombin (Homo sapiens, UniProt P00734); test: Inhibitory activity against human thrombin

Structure (SMILES) | Ki [1] [nM] | other results
CC1CNc2c(cccc2S(=O)(=O)NC(CCCNC(=N)N)C(=O)N2Cc3ccccc3CC2CO)C1 (configuration not stated) | 890 | –
CC1CNc2c(cccc2S(=O)(=O)NC(CCCNC(=N)N)C(=O)N2CCC(CO)CC2)C1 (configuration not stated) | 64 | –
CC1CNc2c(cccc2S(=O)(=O)NC(CCCNC(=N)N)C(=O)N2CCC[C@@H](CCO)C2)C1 (some centres not stated) | 1350 | –
CC(C)(c1ccccc1)c1cccc(S(=O)(=O)NC(CCCNC(=N)N)C(=O)N2CCc3ccccc3C2)c1 (configuration not stated) | 49 | –
CC1CNc2c(cccc2S(=O)(=O)NC(CCCN=C(N)N)C(=O)N2CCC[C@@H](CO)C2)C1 (some centres not stated) | 1500 | –
CC1CNc2c(cccc2S(=O)(=O)NC(CCCNC(=N)N)C(=O)N2CCC(CCOC(=O)CCCC(=O)O)CC2)C1 (configuration not stated) | 170 | –
CC1CNc2c(cccc2S(=O)(=O)NC(CCCN=C(N)N)C(=O)N2CCC(O)CC2)C1 (configuration not stated) | 5180 | –
CC1CNc2c(cccc2S(=O)(=O)NC(CCCN=C(N)N)C(=O)N2CCCC2)C1 (configuration not stated) | 795 | –
C[C@H]1CNc2c(cccc2S(=O)(=O)NC(CCCNC(=N)N)C(=O)N2CCC(CCO)CC2)C1 (some centres not stated) | 46 | –
CC1CNc2c(cccc2S(=O)(=O)NC(CCCN=C(N)N)C(=O)N2CCCC(O)C2)C1 (configuration not stated) | 360 | –
CCC1CCN(C(=O)C(CCCN=C(N)N)NS(=O)(=O)c2cccc3c2NCC(C)C3)CC1 (configuration not stated) | 27 | IC200 [2]: 6.27 µM
CC1(C)CNc2c(cccc2S(=O)(=O)NC(CCCN=C(N)N)C(=O)N2CCC(CC(F)F)CC2)C1 (configuration not stated) | – | IC200 [3]: 1.5 µM; Ki [4]: 6 nM
CC1(C)CNc2c(cc(Cl)cc2S(=O)(=O)NC(CCCN=C(N)N)C(=O)N2CCC(CCOC(=O)C(C)(C)C)CC2)C1 (configuration not stated) | 56 | IC200 [2]: 8.5 µM

Second part, led by results:

Ki [1] [nM] | Structure (SMILES) | other results
360 | CC1CNc2c(cccc2S(=O)(=O)NC(CCCN=C(N)N)C(=O)N2CCC(CCOC(=O)CC(=O)O)CC2)C1 (configuration not stated) | –
650 | CC1CNc2c(cccc2S(=O)(=O)NC(CCCN=C(N)N)C(=O)N2CCC(CCNC(=O)CCC(=O)O)CC2)C1 (configuration not stated) | –
52 | CC1CNc2c(cccc2S(=O)(=O)NC(CCCN=C(N)N)C(=O)N2CCC(CCO)CC2)C1 (configuration not stated) | –
980 | CC1CNc2c(cccc2S(=O)(=O)NC(CCCN=C(N)N)C(=O)N2CCC(CCOCCCC(=O)O)CC2)C1 (configuration not stated) | –
1980 | CC1CNc2c(cccc2S(=O)(=O)NC(CCCN=C(N)N)C(=O)N2CCC(CCCCCCC(=O)O)CC2)C1 (configuration not stated) | –
18400 | CC1CNc2c(cccc2S(=O)(=O)NC(CCCN=C(N)N)C(=O)N2CCC(CCC(=O)O)CC2)C1 (configuration not stated) | –
